Test results taken from ChEMBL document CHEMBL5230171, “Expanding the structure-activity relationships of alkynyl diphenylurea scaffold as promising antibacterial agents” (RSC Med Chem, 2023).
Values after ≈ are worked out from the molar mass of the structure shown. Active and inactive are the calls of the source. No cut-off for these calls is given here.

Assays:
[1] = Cytotoxicity against human HaCaT cells assessed as tolerance by measuring cell viability at 64 ug/ml incubated for 24 hrs by MTS assay relative to control; type: toxicity, cell-based; settings: at 64 µg/mL, read-out: Activity
In short: (§1)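 Vero or HaCaT cells were exposed to 32, 64 and 128 μg mL−1 compound in triplicate for 24 h at 37 °C, 5% CO2, with a DMSO control. MTS was then added for 4 h and OD490 read. Analysis used two-way ANOVA with Dunnett's post hoc test (p < 0.05).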

Staphylococcus aureus [2] = experiment: Antibacterial activity against vancomycin resistant Staphylococcus aureus 9 assessed as inhibition of bacterial growth at 0.5 ug/ml incubated for 18 to 20 hrs by CLSI protocol based broth microdilution method; type: functional, organism-based; settings: dose 0.5 µg/ml, time 18-20 hrs
Staphylococcus aureus [3] = experiment: Antibacterial activity against methicillin sensitive Staphylococcus aureus 6538 assessed as inhibition of bacterial growth at 0.5 ug/ml incubated for 18 to 20 hrs by CLSI protocol based broth microdilution method; type: functional, organism-based; settings: dose 0.5 µg/ml, time 18-20 hrs
In short: (§2)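 Staphylococcal and E. coli strains were diluted from a 0.5 McFarland suspension in cation-adjusted Mueller Hinton broth to ~5 × 10^5 CFU mL−1. They were incubated with serial dilutions of test agent in broth microdilution, and the MIC was recorded.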

Staphylococcus aureus [4] = experiment: Antibacterial activity against vancomycin resistant Staphylococcus aureus 12 assessed as inhibition of bacterial growth at 0.5 ug/ml incubated for 18 to 20 hrs by CLSI protocol based broth microdilution method; type: functional, organism-based; settings: dose 0.5 µg/ml, time 18-20 hrs
Staphylococcus aureus [5] = experiment: Antibacterial activity against methicillin sensitive Staphylococcus aureus 107 assessed as inhibition of bacterial growth at 0.5 ug/ml incubated for 18 to 20 hrs by CLSI protocol based broth microdilution method; type: functional, organism-based; settings: dose 0.5 µg/ml, time 18-20 hrs; in short: as §2
Staphylococcus aureus [6] = experiment: Antibacterial activity against methicillin resistant Staphylococcus aureus NRS384 USA300 assessed as inhibition of bacterial growth incubated for 18 to 20 hrs by CLSI protocol based broth microdilution method; type: functional; settings: time 18-20 hrs
In short: (§3)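 Broth microdilution against staphylococcal clinical isolates. Each strain was prepared as a 0.5 McFarland suspension and diluted in cation-adjusted Mueller Hinton broth to ~5 × 10^5 CFU mL−1. Serial dilutions of test agents in DMSO stock were incubated with the bacteria, and the MIC was recorded.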

Staphylococcus aureus [7] = experiment: Antibacterial activity against methicillin resistant Staphylococcus aureus 386 assessed as inhibition of bacterial growth at 0.5 ug/ml incubated for 18 to 20 hrs by CLSI protocol based broth microdilution method; type: functional, organism-based; settings: dose 0.5 µg/ml, time 18-20 hrs
Vero = experiment: Cytotoxicity against African green monkey Vero cells assessed as reduction in cell viability at 64 ug/ml incubated for 24 hrs by MTS assay; type: toxicity, cell-based; settings: chlorocebus sabaeus, dose 64 µg/ml; in short: as §1
Staphylococcus aureus [8] = experiment: Antibacterial activity against methicillin resistant Staphylococcus aureus 119 assessed as inhibition of bacterial growth at 0.5 ug/ml incubated for 18 to 20 hrs by CLSI protocol based broth microdilution method; type: functional, organism-based; settings: dose 0.5 µg/ml, time 18-20 hrs
Staphylococcus aureus [9] = experiment: Antibacterial activity against vancomycin resistant Staphylococcus aureus 10 assessed as inhibition of bacterial growth at 0.5 ug/ml incubated for 18 to 20 hrs by CLSI protocol based broth microdilution method; type: functional, organism-based; settings: dose 0.5 µg/ml, time 18-20 hrs
Staphylococcus aureus [10] = experiment: Antibacterial activity against methicillin resistant Staphylococcus aureus 385 assessed as inhibition of bacterial growth at 0.5 ug/ml incubated for 18 to 20 hrs by CLSI protocol based broth microdilution method; type: functional, organism-based; settings: dose 0.5 µg/ml, time 18-20 hrs
Staphylococcus aureus [11] = experiment: Antibacterial activity against methicillin resistant Staphylococcus aureus 384 assessed as inhibition of bacterial growth at 0.5 ug/ml incubated for 18 to 20 hrs by CLSI protocol based broth microdilution method; type: functional, organism-based; settings: dose 0.5 µg/ml, time 18-20 hrs
Staphylococcus aureus [12] = experiment: Antibacterial activity against methicillin resistant Staphylococcus aureus 123 assessed as inhibition of bacterial growth at 0.5 ug/ml incubated for 18 to 20 hrs by CLSI protocol based broth microdilution method; type: functional, organism-based; settings: dose 0.5 µg/ml, time 18-20 hrs
Streptococcus pyogenes [13] = experiment: Antibacterial activity against Streptococcus pyogenes MGAS 9882 assessed as inhibition of bacterial growth incubated for 18 to 20 hrs by CLSI protocol based broth microdilution method; type: functional; settings: time 18-20 hrs
In short: (§4)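 Streptococci were diluted from a 0.5 McFarland suspension in cation-adjusted Mueller Hinton broth with 5% lysed horse blood. They were incubated with serial dilutions of test agent in broth microdilution, and the MIC was recorded.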

Listeria monocytogenes = experiment: Antibacterial activity against Listeria monocytogenes 19111 assessed as inhibition of bacterial growth incubated for 18 to 20 hrs by CLSI protocol based broth microdilution method; type: functional; settings: time 18-20 hrs
In short: (§5)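 Enterococci and L. monocytogenes were diluted from a 0.5 McFarland suspension in TSB. They were incubated with serial dilutions of test agent in broth microdilution, and the MIC was recorded.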

Enterococcus faecalis = experiment: Antibacterial activity against Enterococcus faecalis 51299 assessed as inhibition of bacterial growth incubated for 18 to 20 hrs by CLSI protocol based broth microdilution method; type: functional; settings: time 18-20 hrs; in short: as §5
[14] = system: Staphylococcus epidermidis; experiment: Antibacterial activity against Staphylococcus epidermidis 101 assessed as inhibition of bacterial growth incubated for 18 to 20 hrs by CLSI protocol based broth microdilution method; type: functional; settings: time 18-20 hrs; in short: as §2
Streptococcus pneumoniae [15] = experiment: Antibacterial activity against Streptococcus pneumoniae 700677 assessed as inhibition of bacterial growth incubated for 18 to 20 hrs by CLSI protocol based broth microdilution method; type: functional; settings: time 18-20 hrs; in short: as §4
Staphylococcus aureus [16] = experiment: Antibacterial activity against methicillin sensitive Staphylococcus aureus 107 assessed as inhibition of bacterial growth incubated for 18 to 20 hrs by CLSI protocol based broth microdilution method; type: functional; settings: time 18-20 hrs; in short: as §3
Streptococcus pneumoniae [17] = experiment: Antibacterial activity against Streptococcus pneumoniae 51916 assessed as inhibition of bacterial growth incubated for 18 to 20 hrs by CLSI protocol based broth microdilution method; type: functional; settings: time 18-20 hrs; in short: as §4
Streptococcus mutans = experiment: Antibacterial activity against Streptococcus mutans 25175 assessed as inhibition of bacterial growth incubated for 18 to 20 hrs by CLSI protocol based broth microdilution method; type: functional; settings: time 18-20 hrs; in short: as §4
Staphylococcus aureus [18] = experiment: Antibacterial activity against methicillin resistant Staphylococcus aureus 123 assessed as inhibition of bacterial growth incubated for 18 to 20 hrs by CLSI protocol based broth microdilution method; type: functional; settings: time 18-20 hrs; in short: as §3
Staphylococcus aureus [19] = experiment: Antibacterial activity against vancomycin resistant Staphylococcus aureus 10 assessed as inhibition of bacterial growth incubated for 18 to 20 hrs by CLSI protocol based broth microdilution method; type: functional; settings: time 18-20 hrs; in short: as §3
Streptococcus pyogenes [20] = experiment: Antibacterial activity against Streptococcus pyogenes MGAS 1882 assessed as inhibition of bacterial growth incubated for 18 to 20 hrs by CLSI protocol based broth microdilution method; type: functional; settings: time 18-20 hrs; in short: as §4
Staphylococcus aureus [21] = experiment: Antibacterial activity against methicillin resistant Staphylococcus aureus 386 assessed as inhibition of bacterial growth incubated for 18 to 20 hrs by CLSI protocol based broth microdilution method; type: functional; settings: time 18-20 hrs; in short: as §3
Staphylococcus aureus [22] = experiment: Antibacterial activity against vancomycin resistant Staphylococcus aureus 12 assessed as inhibition of bacterial growth incubated for 18 to 20 hrs by CLSI protocol based broth microdilution method; type: functional; settings: time 18-20 hrs; in short: as §3
Enterococcus faecium = experiment: Antibacterial activity against Enterococcus faecium 700221 assessed as inhibition of bacterial growth incubated for 18 to 20 hrs by CLSI protocol based broth microdilution method; type: functional; settings: time 18-20 hrs; in short: as §5
Staphylococcus aureus [23] = experiment: Antibacterial activity against methicillin resistant Staphylococcus aureus 385 assessed as inhibition of bacterial growth incubated for 18 to 20 hrs by CLSI protocol based broth microdilution method; type: functional; settings: time 18-20 hrs; in short: as §3
Staphylococcus aureus [24] = experiment: Antibacterial activity against methicillin resistant Staphylococcus aureus 119 assessed as inhibition of bacterial growth incubated for 18 to 20 hrs by CLSI protocol based broth microdilution method; type: functional; settings: time 18-20 hrs; in short: as §3
Staphylococcus aureus [25] = experiment: Antibacterial activity against vancomycin resistant Staphylococcus aureus 9 assessed as inhibition of bacterial growth incubated for 18 to 20 hrs by CLSI protocol based broth microdilution method; type: functional; settings: time 18-20 hrs; in short: as §3
Staphylococcus aureus [26] = experiment: Antibacterial activity against methicillin sensitive Staphylococcus aureus 6538 assessed as inhibition of bacterial growth incubated for 18 to 20 hrs by CLSI protocol based broth microdilution method; type: functional; settings: time 18-20 hrs; in short: as §3
Staphylococcus aureus [27] = experiment: Antibacterial activity against methicillin resistant Staphylococcus aureus 384 assessed as inhibition of bacterial growth incubated for 18 to 20 hrs by CLSI protocol based broth microdilution method; type: functional; settings: time 18-20 hrs; in short: as §3

SMILES	viability at 24 h, 64 ug/ml [1]	Activity (Staphylococcus aureus [2])	Activity (Staphylococcus aureus [3])	Activity (Staphylococcus aureus [4])	Activity (Staphylococcus aureus [5])	MIC (Staphylococcus aureus [6]; read-out: MIC)	Activity (Staphylococcus aureus [7])	Activity (Vero)	Activity (Staphylococcus aureus [8])	Activity (Staphylococcus aureus [9])	Activity (Staphylococcus aureus [10])	Activity (Staphylococcus aureus [11])	Activity (Staphylococcus aureus [12])	other results
CCCCCCC#Cc1ccc(NC(=O)Nc2ccc(/C(C)=N/NC(=N)N)cc2)cc1	100%	Active	Active	Active	Active	0.5 µg/mL (≈ 1.19 µM)	Active	Non-Toxic	Active	Active	Active	Active	Active	–
C/C(=N\NC(=N)N)c1ccc(NC(=O)Nc2ccc(C#CC(O)CC(C)C)cc2)cc1 (stereo not drawn)	–	Active	Active	Active	Active	–	Active	–	Active	Active	Active	Active	Active	–
C/C(=N\NC(=N)N)c1ccc(NC(=O)Nc2ccc(C#CCC(C)C)cc2)cc1	–	Active	Active	Active	Active	0.5 µg/mL (≈ 1.28 µM)	Active	Non-Toxic	Active	Active	Active	Active	Active	MIC (Streptococcus pyogenes [13]): 0.5 µg/mL (≈ 1.28 µM); MIC (Listeria monocytogenes): 0.5 µg/mL (≈ 1.28 µM); MIC (Enterococcus faecalis): 0.5 µg/mL (≈ 1.28 µM); MIC [14]: 0.5 µg/mL (≈ 1.28 µM); MIC (Streptococcus pneumoniae [15]): 0.5 µg/mL (≈ 1.28 µM); MIC (Staphylococcus aureus [16]): 0.5 µg/mL (≈ 1.28 µM); MIC (Streptococcus pneumoniae [17]): 0.5 µg/mL (≈ 1.28 µM); MIC (Streptococcus mutans): 0.5 µg/mL (≈ 1.28 µM); MIC (Staphylococcus aureus [18]): 0.5 µg/mL (≈ 1.28 µM); MIC (Staphylococcus aureus [19]): 0.5 µg/mL (≈ 1.28 µM); MIC (Streptococcus pyogenes [20]): 0.5 µg/mL (≈ 1.28 µM); MIC (Staphylococcus aureus [21]): 0.5 µg/mL (≈ 1.28 µM); MIC (Staphylococcus aureus [22]): 0.5 µg/mL (≈ 1.28 µM); MIC (Enterococcus faecium): 0.5 µg/mL (≈ 1.28 µM); MIC (Staphylococcus aureus [23]): 0.5 µg/mL (≈ 1.28 µM); MIC (Staphylococcus aureus [24]): 0.5 µg/mL (≈ 1.28 µM); MIC (Staphylococcus aureus [25]): 0.5 µg/mL (≈ 1.28 µM); MIC (Staphylococcus aureus [26]): 0.5 µg/mL (≈ 1.28 µM); MIC (Staphylococcus aureus [27]): 0.5 µg/mL (≈ 1.28 µM)
C/C(=N\NC(=N)N)c1ccc(NC(=O)Nc2ccc(C#CC3CCCC3)cc2)cc1	100%	Active	Active	Active	Active	–	Active	Non-Toxic	Active	Active	Active	Active	Active	MIC (Staphylococcus aureus [6]): 2 µg/mL (≈ 4.97 µM)
CCCC#Cc1ccc(NC(=O)Nc2ccc(/C(C)=N/NC(=N)N)cc2)cc1	–	–	–	–	–	0.5 µg/mL (≈ 1.33 µM)	–	–	–	–	–	–	–	–
C/C(=N\NC(=N)N)c1ccc(NC(=O)Nc2ccc(C#CC3CCCCC3)cc2)cc1	–	–	–	–	–	4000 µg/mL (≈ 9600 µM)	–	–	–	–	–	–	–	–
CC(=O)NC[C@H]1CN(c2ccc(N3CCOCC3)c(F)c2)C(=O)O1	–	Active	Active	Active	Active	–	Active	–	Active	Active	Active	Active	Active	–
C/C(=N\NC(=N)N)c1ccc(NC(=O)Nc2ccc(C#CC(C)(C)C)cc2)cc1	–	Active	Active	Active	Active	0.5 µg/mL (≈ 1.28 µM)	Active	–	Active	Active	Active	Active	Active	–
CCCCCC#Cc1ccc(NC(=O)Nc2ccc(/C(C)=N/NC(=N)N)cc2)cc1	100%	Active	Active	Active	Active	0.5 µg/mL (≈ 1.24 µM)	Active	Non-Toxic	Active	Active	Active	Active	Active	–
